Laboratory results taken from ChEMBL document CHEMBL5579886, “Selective Degradation of MLK3 by a Novel CEP1347-VHL-02 PROTAC Compound Limits the Oncogenic Potential of TNBC” (J Med Chem, 2024).
Calls of active or inactive are those of the source. The rule behind the calls is not given here.

Experiments:
Type in all cases: cell-based
[1] = target: T1, von Hippel-Lindau disease tumor suppressor/Mitogen-activated protein kinase kinase kinase 11 (Homo sapiens, UniProt Q16584+P40337); experiment: PROTAC activity at VHL/DOX-inducible MLK3 (unknown origin) overexpressed in human HCC1806 cells assessed as protein degradation at 0.25 to 1 uM measured after 24 hrs by immunoblot analysis; conditions: dose 0.25-1 µM
T1 sequence (P40337 whole entry, looked up): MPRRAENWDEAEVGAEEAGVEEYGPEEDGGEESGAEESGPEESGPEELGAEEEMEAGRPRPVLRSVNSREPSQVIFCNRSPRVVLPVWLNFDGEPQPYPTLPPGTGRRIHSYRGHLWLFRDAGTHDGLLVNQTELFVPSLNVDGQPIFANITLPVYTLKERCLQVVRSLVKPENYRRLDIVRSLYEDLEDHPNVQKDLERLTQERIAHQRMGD
T1 sequence (Q16584 whole entry, looked up): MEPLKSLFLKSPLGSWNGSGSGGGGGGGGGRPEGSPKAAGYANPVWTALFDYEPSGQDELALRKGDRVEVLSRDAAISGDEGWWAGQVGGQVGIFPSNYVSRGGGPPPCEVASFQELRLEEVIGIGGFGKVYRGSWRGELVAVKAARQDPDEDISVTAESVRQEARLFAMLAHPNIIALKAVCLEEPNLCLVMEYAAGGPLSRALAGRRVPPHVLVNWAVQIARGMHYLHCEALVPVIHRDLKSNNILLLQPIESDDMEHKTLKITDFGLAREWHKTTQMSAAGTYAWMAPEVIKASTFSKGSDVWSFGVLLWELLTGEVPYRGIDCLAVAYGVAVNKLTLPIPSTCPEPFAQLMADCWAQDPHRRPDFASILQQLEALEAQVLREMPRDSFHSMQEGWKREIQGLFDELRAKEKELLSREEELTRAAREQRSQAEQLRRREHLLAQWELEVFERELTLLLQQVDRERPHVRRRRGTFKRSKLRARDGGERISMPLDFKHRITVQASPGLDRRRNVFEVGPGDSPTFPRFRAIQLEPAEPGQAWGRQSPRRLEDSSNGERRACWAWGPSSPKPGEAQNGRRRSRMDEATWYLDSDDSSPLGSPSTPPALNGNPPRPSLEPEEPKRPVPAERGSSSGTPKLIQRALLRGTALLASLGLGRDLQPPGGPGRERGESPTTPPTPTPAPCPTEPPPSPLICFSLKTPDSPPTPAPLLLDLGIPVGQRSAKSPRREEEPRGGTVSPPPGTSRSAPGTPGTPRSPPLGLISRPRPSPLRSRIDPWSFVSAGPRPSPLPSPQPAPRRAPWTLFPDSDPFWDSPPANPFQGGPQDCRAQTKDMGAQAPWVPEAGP

[2] = target: T1, von Hippel-Lindau disease tumor suppressor/Mitogen-activated protein kinase kinase kinase 11; experiment: PROTAC activity at VHL/MLK3 in human MDA-MB-468 cells assessed as protein degradation at 1 uM measured after 24 hrs by immunoblot analysis
How it was run: (§1)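 MCF-7 and MDA-MB-468 cells were treated for 24 h across 0.1–5 μM, with DMSO as control. MLK3 was immunoblotted and quantified as percent remaining versus concentration, from which DC50 and Dmax were derived.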

[3] = target: T1, von Hippel-Lindau disease tumor suppressor/Mitogen-activated protein kinase kinase kinase 11; experiment: PROTAC activity at VHL/MLK3 in human MCF7 cells assessed as protein degradation at 1 uM measured after 24 hrs by immunoblot analysis; how it was run: as §1
[4] = target: Mitogen-activated protein kinase kinase kinase 11 (Homo sapiens) (UniProt Q16584); experiment: Induction of degradation of DOX-inducible MLK3 (unknown origin) overexpressed in human MDA-MB-468 cells at 0.5 to 1 uM measured after 24 hrs by immunoblot analysis; conditions: dose 0.5-1 µM
Sequence of Mitogen-activated protein kinase kinase kinase 11 (Homo sapiens) (Q16584 whole entry, looked up): as above

[5] = target: Mitogen-activated protein kinase kinase kinase 11 (Homo sapiens) (UniProt Q16584); experiment: Induction of degradation of DOX-inducible MLK3 (unknown origin) overexpressed in human MCF7 cells at 0.5 to 1 uM measured after 24 hrs by immunoblot analysis; conditions: dose 0.5-1 µM

Row | Activity [4] | Activity [5] | Structure (SMILES) | Activity [1] | Activity [2] | Activity [3]
1 |  |  | CCSCc1ccc2c(c1)c1c3c(c4c5cc(CSCC)ccc5n5c4c1n2[C@H]1C[C@](O)(C(=O)NCCOCCOCCOCC(=O)N[C@H](C(=O)N2C[C@@H](O)C[C@H]2C(=O)N[C@@H](C)c2ccc(-c4scnc4C)cc2)C(C)(C)C)[C@]5(C)O1)CNC3=O | inactive | inactive | inactive
2 | inactive | inactive | CCSCc1ccc2c(c1)c1c3c(c4c5cc(CSCC)ccc5n5c4c1n2[C@H]1C[C@](O)(C(=O)OC)[C@]5(C)O1)CNC3=O |  |  | 
